High-throughput results as filed in PubChem.
PDI turbidity = inhibitors of human PDI, primary screen, biochemical, turbidity, single point, plate reader; Protein disulfide-isomerase (Homo sapiens), P07237; PDI insulin aggregation turbidity, A650, 90 min; inhibition, % at 10 µM; 350,000 compounds, 0.052% hits;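 active = mean inhibition across replicates of 30% or more, whatever share of single replicates reach that level; inconclusive = mean inhibition below 30% while every single replicate reaches 30%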
Target sequence (P07237 whole entry, looked up): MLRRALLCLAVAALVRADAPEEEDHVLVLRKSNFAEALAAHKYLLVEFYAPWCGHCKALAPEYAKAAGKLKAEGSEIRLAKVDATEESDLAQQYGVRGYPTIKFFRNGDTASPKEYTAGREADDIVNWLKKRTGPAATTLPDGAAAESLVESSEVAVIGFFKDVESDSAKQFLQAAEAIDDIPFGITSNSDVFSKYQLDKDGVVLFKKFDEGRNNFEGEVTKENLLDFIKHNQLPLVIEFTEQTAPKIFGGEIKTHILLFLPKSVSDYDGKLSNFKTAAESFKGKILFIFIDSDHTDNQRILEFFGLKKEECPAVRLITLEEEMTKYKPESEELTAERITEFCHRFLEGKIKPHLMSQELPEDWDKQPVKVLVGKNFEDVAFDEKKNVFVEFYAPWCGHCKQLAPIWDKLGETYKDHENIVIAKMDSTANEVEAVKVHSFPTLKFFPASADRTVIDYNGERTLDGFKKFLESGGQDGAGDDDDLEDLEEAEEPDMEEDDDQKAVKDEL
PglD inh = C. jejuni PglD acetyltransferase inhibitors, primary screen, biochemical, DTNB colorimetric, single point. UDP-N-acetylbacillosamine N-acetyltransferase PglD (Campylobacter jejuni). purified PglD enzyme, DTNB colorimetric CoA detection. inhibition, % at 12.5 µM. 360,000 compounds, 0.098% hits. AID 602405, 2012; in the data active = inhibition above about 16%, passing the limit was not always enough; inconclusive = no clear call, values can overlap the other calls
Cneo AK release = Cryptococcus neoformans cell lysis inducers, primary screen, AK release luminescence, single concentration; 360,000 compounds, 0.2% hits; C. neoformans lysis, adenylate kinase release luminescence, 4 h; normalised: neutral wells 0, clomiphene wells 100; lysis activity, % at 15 µM; AID 651654, 2012;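 active = mean lysis activity across replicates of at least 80%, whatever share of replicates individually reach that level; inactive = mean lysis activity below 80%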
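Assay system: Cryptococcus neoformans yeast cells / Dosing: single-point compound dose / Timing: 4 h at 37 °C static, read 1 h later / Measured by: luminescence of released adenylate kinase using an AK detection reagent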
miR122 inh = miR-122 Renilla sensor signal increase in Huh7, primary screen, miR-122 inhibitor project, cell-based, single point, plate reader. activation (reporter increase), % at 12.5 µM. 340,000 compounds, 0.3% hits. Huh7 miR-122 Renilla luciferase sensor, 48 h; neutral wells = 0, positive control = 100;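 active = mean replicate activation score at least 90 and every replicate individually at or above 90; inconclusive = only one of the two criteria met; inactive = neither criterion met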;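 also: higher luciferase means less miR-122 activity so hits act as miR-122 inhibitors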
ERp5 inh = inhibitors of ERp5-driven insulin aggregation, primary screen, biochemical, turbidity, absorbance 650 nm, single point; inhibition, % at 9.99 µM; AID 651711, 2012; 90 min; 350,000 compounds, 0.05% hits; Protein disulfide-isomerase A6 (Homo sapiens), Q15084;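 active = mean replicate inhibition above about 25%, with every replicate also reaching it, limit read from the data, passing the limit was not always enough; inconclusive = only one of those two criteria met; inactive = neither criterion met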
PvdQ inh = P. aeruginosa PvdQ acylase inhibitors, primary screen, biochemical, fluorescence, plate reader and imaging, single point. purified PvdQ acylase. inhibition, % at 10 µM. 340,000 compounds, 0.063% hits. AID 488965, 2010; in the data active = inhibition above about 30%, passing the limit was not always enough; inconclusive = no clear call, values can overlap the other calls;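 also: 0% = vehicle neutral wells and 100% = reference inhibitor wells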
* hit, by the source's call; ? = inconclusive; / = no result shown; [ ] = remark or other dose. Most compounds without a hit are left out; they make up all but 0.58% or so of the library.

SMILES | PDI turbidity | PglD inh | Cneo AK release | miR122 inh | ERp5 inh | PvdQ inh
CN(C)CC(=O)Nc1ccc2c(c1)[C@@H]1C[C@@H](CC(=O)N3CCN(C)CC3)O[C@H](CO)[C@@H]1O2 | / | -1.5 | -1.7 | -1.7[16.7 µM] | 0.5 | /
COc1ccccc1NC(=O)N(C)C[C@H]1OCc2ccccc2-c2ccccc2C(=O)N([C@H](C)CO)C[C@H]1C | / | / | / | / | -0.4 | /
O=C(NC[C@H]1N[C@H](CO)[C@@H]1c1ccc(-c2ccccc2)cc1)C1CCC1 | / | 3.7 | 1.6 | -0.4[16.7 µM] | / | /
O=C(/C=C/c1ccc(Br)cc1)c1ccc(NC(=O)c2ccco2)cc1 | 1.1 | 3.2 | -2.9 | -9.2 | / | -7.0
O=C(c1cccc(F)c1)N1C[C@@H]2[C@H](c3ccccc31)[C@H](CO)N2Cc1cocn1 | / | 1.7 | 82.3* | 78.6[16.7 µM] | -0.1 | /
Cc1ccc(C(=O)Nc2ccccc2C(=O)O)cc1S(=O)(=O)NC1CCCCC1 | 10.3 | 3.1 | -0.5 | 72.0 | -1.7 | -17.5
COCC(=O)NC[C@@H]1N[C@@H](CO)[C@H]1c1ccc(C2=CCCC2)cc1 | / | 1.5 | 93.3* | -7.1[16.7 µM] | / | /
CO[C@H]1CN(C)C(=O)c2ccc(NC(C)=O)cc2OC[C@H](C)N(C(=O)c2ccccn2)C[C@@H]1C | / | / | / | / | -2.8 | /
C[C@H]1CN([C@@H](C)CO)C(=O)c2cccc(NC(=O)C3CC3)c2O[C@@H]1CN(C)Cc1ccc(C(F)(F)F)cc1 | / | -3.3 | -0.8 | 113.0*[16.7 µM] | 10.0 | /
C=CCSc1ncc(-c2ccccc2)cn1 | 2.9 | 9.3 | 1.7 | 0.2 | -5.0 | 0.3
CCCNC(=O)N(C)C[C@@H]1Oc2ncc(C#CCc3ccccc3)cc2C(=O)N([C@@H](C)CO)C[C@@H]1C | / | -0.5 | 96.8* | 3.0[16.7 µM] | 3.7 | /
CCOc1cc(C)c(S(=O)(=O)Nc2ccc(F)cc2)cc1C | -2.3 | 2.7 | 0.9 | 304.0* | / | -24.3
CC1CCN(C(=O)CN(c2ccc3c(c2)OCCO3)S(=O)(=O)c2ccccc2)CC1 | 5.5 | 1.2 | 0.6 | 103.6* | 2.3 | -13.0
Cc1cccc(-c2ccc([C@@H]3[C@@H](CO)N4CCCCN(S(=O)(=O)c5ccccc5C)C[C@@H]34)cc2)c1 | / | 1.0 | 107.6* | 16.7[16.7 µM] | 0.9 | /
O=C(C[C@@H]1CC[C@H](NC(=O)c2ccc3c(c2)OCO3)[C@H](CO)O1)NCc1ccc(F)cc1 | / | 7.8 | 79.1 | / | ? | /
C[C@H](CO)N1C[C@H](C)[C@@H](CN(C)C(=O)C2CCCCC2)Oc2ncc(-c3cccnc3)cc2C1=O | / | / | / | 2.0[16.7 µM] | / | /
Cc1ccccc1NC(=O)c1cccc(S(=O)(=O)N2CCCCC2)c1 | 4.5 | 2.3 | -1.6 | 6.2 | 1.0 | -10.0
CC(C)C(=O)NC(=S)Nc1ccc(S(=O)(=O)Nc2ccccc2)cc1 | -3.5 | -0.5 | 3.0 | 136.6* | / | -4.9
O=S(=O)(Nc1ccccc1)c1ccc(-c2cnc(C3CC3)o2)cc1 | -1.0 | 6.8 | -0.3 | 159.0* | -0.4 | -12.8
CCN(CC)S(=O)(=O)c1ccc(NS(=O)(=O)c2ccc(C)c(C)c2)cc1 | -7.8 | -2.6 | 0.0 | 182.9* | / | -0.3
Cc1ccc(-c2cc(C(=O)NCCCn3ccnc3)c3ccccc3n2)s1 | 9.0 | 6.7 | -8.9 | 123.3* | 0.5 | -39.8
CNC[C@H]1OCCCC[C@H](C)Oc2ccc(NC(=O)CCC(F)(F)F)cc2C(=O)N([C@@H](C)CO)C[C@@H]1C | / | / | / | 11.4[16.7 µM] | / | /
COc1cccc(C#Cc2cnc3c(c2)C(=O)N([C@H](C)CO)C[C@@H](C)[C@@H](CN(C)C(=O)C2CCOCC2)O3)c1 | / | -1.7 | 81.3* | 4.4[16.7 µM] | 2.9 | /
CCC(=O)N1[C@@H]2c3cccc(=O)n3C[C@H]1[C@H](CO)[C@H]2C(=O)NCc1ccc(F)cc1 | / | -0.1 | 1.6 | -2.3[16.7 µM] | -7.2 | /
Clc1cccc(Cc2c(-c3cccc(Br)c3)nc3ccc(Cl)cn23)c1 | / | 3.0 | -0.4 | 0.8 | -1.8 | /
SMILES | PDI turbidity | PglD inh | Cneo AK release | miR122 inh | ERp5 inh | PvdQ inh
CCOc1ccc(S(=O)(=O)Nc2cc(C)ccn2)c2ccccc12 | 7.0 | -1.4 | 2.3 | 236.7* | / | 9.2
CC(C)(C)c1ccc(C(=O)N/C(=C\c2cccc([N+](=O)[O-])c2)C(=O)Nc2cccc(C(=O)O)c2)cc1 | -0.8 | 36.4* | -3.0 | -2.9 | 3.2 | 3.6
Cc1noc(C)c1NC(=O)Nc1ccc2c(c1)C(=O)N([C@H](C)CO)C[C@H](C)[C@H](CN(C)CC1CCCCC1)O2 | / | -1.6 | 93.3* | -1.6[16.7 µM] | -5.1 | /
Cc1noc(C)c1S(=O)(=O)N(C)C[C@@H]1Oc2c(NC(=O)c3cnccn3)cccc2C(=O)N([C@@H](C)CO)C[C@@H]1C | / | 4.2 | 114.0* | 166.0*[16.7 µM] | -2.3 | /
COc1ccc(CCNC(=O)/C(C#N)=C/c2ccc(OCC(=O)NCC3CCCO3)cc2)cc1OC (configuration not stated) | 4.4 | / | / | / | 3.2 | 35.4*
CCc1ccc(NS(=O)(=O)c2cc(OC)ccc2OC)cc1 | 3.2 | / | / | 140.2* | 2.6 | -11.8
Oc1ccccc1-c1nnc(SCCN2CCOCC2)n1Cc1ccccc1 | 6.8 | -3.4 | -1.2 | 240.7* | / | -17.8
C[C@H]1CN([C@@H](C)CO)C(=O)c2cccc(NC(=O)Nc3ccccc3)c2O[C@@H]1CN(C)Cc1ccc(C(F)(F)F)cc1 | / | -1.7 | 0.6 | 72.8[16.7 µM] | 0.6 | /
Cc1ccc(S(=O)(=O)N[C@H]2CC[C@@H](CCNC(=O)C3CCCC3)O[C@@H]2CO)cc1 | / | 0.0 | -1.3 | -1.1[16.7 µM] | -0.4 | /
COc1ccc2c3c([nH]c2c1)[C@@H](CO)N(Cc1nccs1)CC31CN(C(=O)C2CCCC2)C1 | / | / | / | / | 80.3* | /
COc1ccc2c3c([nH]c2c1)[C@H](CO)N(C(=O)C1CC1)CC31CCN(Cc2nccs2)CC1 | / | / | / | / | -8.5 | /
COc1ccc(/C=C/C(=O)c2ccc(O)cc2)cc1 | / | -4.4 | -16.3 | -5.1 | -1.4 | 20.3
C[C@H]1CN([C@@H](C)CO)C(=O)c2cccc(NS(=O)(=O)c3cn(C)cn3)c2O[C@@H]1CN(C)C(=O)Nc1ccccc1 | / | -1.1 | -3.0 | -5.8[16.7 µM] | 5.6 | /
O=S(=O)(NCc1ccco1)c1ccc2ccccc2c1 | -2.3 | 1.5 | 0.8 | 95.2* | -0.1 | 23.4
